A selection: hits, their analogues and other compounds. The true share with any hit is near 1.6%.
FLuc inh counter = Photinus pyralis luciferase inhibition counter-screen | hit rate 1.5% among 200,000 | ATPLite firefly luciferase biochemical luminescence, 10 min | P08659 | AID 1006 | inhibition, % at 10 µM;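 active = inhibition above about 50% when tested at 10 µM, limit read from the data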
Target sequence (P08659 whole entry, looked up): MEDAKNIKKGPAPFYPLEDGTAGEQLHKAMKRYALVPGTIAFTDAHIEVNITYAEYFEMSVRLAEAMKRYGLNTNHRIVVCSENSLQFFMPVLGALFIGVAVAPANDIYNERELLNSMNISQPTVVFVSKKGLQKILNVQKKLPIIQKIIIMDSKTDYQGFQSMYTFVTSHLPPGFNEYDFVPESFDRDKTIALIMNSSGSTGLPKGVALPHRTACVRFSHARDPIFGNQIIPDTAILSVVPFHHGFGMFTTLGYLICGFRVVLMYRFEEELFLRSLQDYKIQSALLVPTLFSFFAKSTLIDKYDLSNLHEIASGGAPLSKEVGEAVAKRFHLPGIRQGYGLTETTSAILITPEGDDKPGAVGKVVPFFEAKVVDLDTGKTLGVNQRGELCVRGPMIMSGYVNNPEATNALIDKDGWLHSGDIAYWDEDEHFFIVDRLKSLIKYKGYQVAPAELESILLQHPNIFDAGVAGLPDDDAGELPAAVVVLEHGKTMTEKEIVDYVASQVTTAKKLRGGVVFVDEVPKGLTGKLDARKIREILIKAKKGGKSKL
FLuc act counter = firefly luciferase counter-screen for stimulation assays; ATPlite luciferase biochemical, luminescence, 10 min; 0 = ATP-free wells, 1 = DMSO control; activation factor at 10 µM; 200,000 tested, under 10 active;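 active = luciferase activation factor, scaled between plate controls, of at least 2 with compound at 10 µM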
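Material: Luciferase/luciferin reagent mix; Doses: test compounds dosed from 2 mM stocks in 100% DMSO; Schedule: 10 min incubation after luciferase reagent addition, room temperature; Measured by: luminescence from luciferase reaction; Read-out: luminescence gain marking luciferase activators.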
PPC-1+TRAIL kill = PPC-1 cancer cell killing with TRAIL present | PPC-1 cells + TRAIL, ATPLite viability luminescence | cell killing (% activity), % at 4 µM or 5 µM | hit rate 0.41% among 220,000 | AID 1443;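 active = cell killing above 50% in the first pass at 4 µM, then a duplicate retest at 5 µM averaging 50% or more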;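 also: plate controls were cells with TRAIL plus DMSO for no effect and medium-only wells lacking cells for full effect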
C8 TRAIL sens = caspase-8 TRAIL sensitization. inhibition (viability loss, TRAIL sensitization), % at 10 µM. NB7+C8 cells + TRAIL, ATPlite viability luminescence. hit rate 1% among 360,000;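 active = compounds causing at least 50% loss of cell viability in the single-dose screen, relative to plate controls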
An asterisk follows results filed as active; / = not tested or not shown.

SMILES	FLuc inh counter	FLuc act counter	PPC-1+TRAIL kill	C8 TRAIL sens
CNC(C(=O)c1ccccc1)C(OC(C)C)c1ccc(Cl)cc1 (stereo not given)	-7	1.1	17	12
COC(=O)C1=C(c2ccc(S(C)(=O)=O)cc2)C[C@@H]2CC[C@H]1N2C(=O)NCc1ccc(C(F)(F)F)cc1	/	/	/	2
CC(=O)Nc1ccccc1C(=O)OCC(=O)c1ccc2ccccc2c1	5	0.9	6	4
CC1CCOC(=O)C=CC=CC(=O)OC2CC3OC4C5OC5(C)C(O)CC4(COC(=O)C1O)C2(C)C31CO1 (stereo not given)	/	/	/	69*
O=c1[nH]c(=O)n(CCc2ccccc2)c(O)c1C=NC1CC1	/	/	-5	-14
Cc1ccc(OC(=O)N(C)C[C@H]2OCc3cnnn3CCCC(=O)N([C@H](C)CO)C[C@@H]2C)cc1	/	/	/	-14
O=C(O)C1C2c3ccccc3C(=O)C1(C(=O)O)c1ccccc12 (stereo not given)	/	/	/	1
CC12CCC(O)CC1CCC1C2CCC2(C)C(C3=CC(=O)OC3)C(O)CC12O (stereo not given)	/	/	/	58*
CC(C)(O)/C=C/C(=O)C(C)(O)C1C(O)CC2(C)C3CC=C4C(C=C(O)C(=O)C4(C)C)C3(C)C(=O)CC12C (stereo not given)	/	/	/	62*
CC1CCC/C=C/C2CC(O)CC2C(O)/C=C/C(=O)O1 (stereo not given)	2	1	57*	22
COc1ccc(C(=O)O/N=C(/C(N)=O)P(=O)(OC(C)C)OC(C)C)cc1	/	/	-3	-19
Clc1ccc(C(c2ccc(Cl)cc2)n2cc[n+](CC(OCc3ccc(Cl)cc3Cl)c3ccc(Cl)cc3Cl)c2)cc1 (stereo not given)	/	/	/	94*
CCCOC(=O)c1ccc(-[n+]2c(-c3ccccc3)cc(-c3ccccc3)cc2-c2ccccc2)cc1	/	/	/	58*
CCOC(=O)c1c(N)n(CCCOC(=O)c2ccco2)c2nc3ccccc3nc12	-8	1.1	21	52*
O=C1C2(c3ccccc3)CN3CN(C2)CC1(c1ccccc1)C3	-4	1	1	-8
C=C1C(=O)O[C@H]2[C@H]1[C@H](OC(=O)CC(=O)O[C@@H]1C[C@@H](C)[C@@H]3C=CC(=O)[C@@]3(C)[C@H]3OC(=O)C(=C)[C@H]13)C[C@@H](C)[C@H]1C=CC(=O)[C@]12C	/	/	4	27
Nc1ccccc1C(=O)OCC(=O)c1ccc2c(c1)OCCO2	97*	0	-7	5
C=C1C[C@]2(O)[C@@]3(C)CCC(=O)C(C)(C)C3=C(O)C(=O)[C@@]2(C)[C@@H]2C(=O)O[C@@](C)(C(=O)OC)C(=O)[C@@]12C	-6	1.1	1	9
C/C(=C\c1ccc(N(C)C)cc1)[N+](=O)[O-]	6	0.9	36	50*
COC1CC2C=C(C)C=CC=CC(=O)NC(c3ccccc3)CC=CCCC(O)CC(=O)C2=C1O (stereo not given)	/	/	/	97*
CCOC(=O)[C@]12Cc3c(cc(OC)c(OC)c3OC)[C@H]1N(C1CCCCC1)C(=O)c1ccccc12	/	/	/	90*
Cc1ccc(-n2cc(CNC(C)Cc3cnccn3)c(-c3cccc(C)c3)n2)cc1 (stereo not given)	0	1	4	-2
C[C@H]1CCC/C=C/C2C[C@H](O)CC2[C@H](O)/C=C/C(=O)O1 (stereo not given in full)	-3	1	43	34
NC(Cc1ccc(F)cc1)c1csc(Nc2ncccn2)n1 (stereo not given)	/	/	/	32
CCN(CCCl)c1cc(CN(C)C)cc(NC(=O)c2ccc(C(=O)Nc3cc(CN(C)C)cc(N(CC)CCCl)c3)cc2)c1	/	/	/	95*
SMILES	FLuc inh counter	FLuc act counter	PPC-1+TRAIL kill	C8 TRAIL sens
CC(C)N1CCN(Cc2cc3c(cc2Cl)OCO3)CC1CCO (stereo not given)	/	/	-63	-3
Cn1c(O)c(C(=N)COc2cccc(Cl)c2)c(=O)n(C)c1=O	-8	1.1	10	-16
O=C(c1ccccc1)C(CN1CCCC1)c1ccccc1 (stereo not given)	-6	1.1	57*	19
CCCC[C@@H](C)C[C@@H](C)C(=O)N(C)[C@@H](CC(C)C)C(=O)N[C@H](C(=O)N(C)[C@H](C(=O)N1C[C@@H](O)C[C@H]1C(=O)N1C(=O)C=C[C@@H]1C)C(C)C)C(C)OC(C)=O (stereo not given in full)	/	/	/	89*
CCOC(=O)[C@]12Cc3ccccc3[C@H]1N(C(C)C)C(=O)c1ccccc12	/	/	/	29
CC1=CC2OC3CC4OC(=O)C=CC=CC(=O)OCCC(C)C(O)C(=O)OCC2(CC1)C4(C)C31CO1 (stereo not given)	/	/	/	56*
COC(=O)c1c2[n+](cc3cc(OC)c(OC)cc13)CCc1cc(OC)c(OC)cc1-2	/	/	/	-21
CC(=O)O[C@H]1C[C@@H]2OC3C=C(C)CCC3(C)[C@@]1(C)[C@@]21CO1 (stereo not given in full)	/	/	/	26
CCCN1CCc2cccc3c2[C@H]1Cc1ccc(O)c(O)c1-3	/	/	/	46*
COC(=O)C1=C(C(=O)OC)SC2(S1)C(C(=O)OC)=C(C(=O)OC)Sc1c2ssc1=O	/	/	/	51*
CCOC(=O)[C@]12Cc3cc(OC)ccc3[C@H]1N(C)C(=O)c1cc(OC)ccc12	/	/	/	23
O=[N+]([O-])c1ccc(O)c([N+](=O)[O-])c1	/	/	/	-5
C[C@@H]1O[C@@H](O[C@H]2C[C@@H](O)[C@]3(CO)[C@@H]4C(CC[C@]3(O)C2)[C@@]2(O)CC[C@H](C3COC(=O)C3)[C@@]2(C)C[C@H]4O)[C@H](O)[C@H](O)[C@H]1O (stereo not given in full)	/	/	/	11
Cc1nc2cc(C(F)(F)F)ccc2n1C1CCN(Cc2nnnn2Cc2ccc3c(c2)OCO3)CC1	1	1	17	58*
Brc1ccc(-[n+]2c(-c3ccccc3)cc(-c3ccccc3)cc2-c2ccccc2)cc1	/	/	/	56*
COc1ccc2nc(NC3=NCCN3)sc2c1	57*	0.4	14	33
COc1cc(NC(=O)CN2C3CCC2CC(O)(c2cccnc2)C3)cc(OC)c1 (stereo not given)	0	1	15	-18
CC1(C)C(C(=O)N2CCN(c3ccc(Cl)cc3)CC2)C1(C)C	/	/	/	-6
CCOC(=O)[C@]12Cc3ccc(C)cc3[C@H]1N(C1CCCCC1)C(=O)c1ccccc12	/	/	/	86*
COc1cc2cc(C(=O)N3CC(COS(C)(=O)=O)c4ccc(O)cc43)[nH]c2c(OC)c1OC (stereo not given)	/	/	/	91*
C[C@@H]([C@@H](O)c1ccccc1)N(C)C(=O)Cc1ccccc1	/	/	/	-13
COC(=O)C1=C(c2ccc(F)cc2OCc2ccccc2)C[C@@H]2CC[C@H]1N2C(=O)NC1Cc2ccccc2C1	/	/	/	-3
Cc1ccc2nc3c(cc2c1)CC1(C(=O)N(C)C(=O)N(C)C1=O)C1CCCCN31 (stereo not given)	53*	0.5	38	28
CCOC(=O)[C@]12Cc3cc(OC)ccc3[C@H]1N(CC(=O)OC)C(=O)c1ccccc12	/	/	/	-5
COc1ccc2c(c1OC)C(=O)OC2c1c(O)n(Cc2ccc(F)cc2)c(=O)[nH]c1=O (stereo not given)	-10	1.1	-10	-4

Screening results: PubChem BioAssay, Sanford-Burnham Center for Chemical Genomics
